Assays:
[1] = AUC (0 to infinity) in monkey at 20 mg/kg, iv administered as bolus dose by HPLC method; type: ADME, organism-based, Macaca mulatta; parameters: dose 20 mg/kg, time infinity, route intravenous; conditions: rhesus monkey, in vivo
Procedure, shortened: (§1)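 Three monkeys per group received a single iv bolus of 20 mg/kg (1 mL/kg). Plasma levels were measured by HPLC. AUC0-∞, CLtot and T1/2 came from a 2-compartment fit.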

[2] = Half life in monkey at 20 mg/kg, iv administered as bolus dose by HPLC method; type: ADME, organism-based, Macaca mulatta; conditions: rhesus monkey, in vivo; procedure, shortened: as §1
[3] = Total clearance in monkey at 20 mg/kg, iv administered as bolus dose by HPLC method; type: ADME, organism-based, Macaca mulatta; conditions: rhesus monkey, in vivo; procedure, shortened: as §1
[4] = Protein binding in ICR mouse plasma after 30 mins by ultra-filtration method; type: ADME, cell-free; conditions: read-out: PPB (converted)
Procedure, shortened: (§2)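 Mouse or monkey plasma was adjusted to pH 7 with CO2 and spiked with compound to a final 10 µg/ml. It was incubated 30 min at 37 °C, then ultrafiltered by centrifugation at 3200 rpm for 30 min at 25 °C. Free drug in the filtrate was measured by bioassay to give the bound fraction.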

[5] = Protein binding in cynomolgus monkey plasma after 30 mins by ultra-filtration method; type: ADME, cell-free, Macaca fascicularis; conditions: read-out: PPB (converted); procedure, shortened: as §2
Staphylococcus aureus = experiment: Antibacterial activity against Staphylococcus aureus SMITH after 20 hrs by agar dilution method; type: functional
Procedure, shortened: (§3)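 Agar dilution MIC on Sensitivity Disk Agar-N with 2-fold serial drug dilutions. Overnight Mueller Hinton broth cultures were diluted to about 10^6 CFU/mL, and 1 µL spots were applied. Plates were incubated 20 h at 37 °C before scoring.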

Streptococcus pneumoniae [6] = experiment: Antibacterial activity against penicillin-resistant Streptococcus pneumoniae SR16675 after 20 hrs by agar dilution method; type: functional; conditions: SR16675, 20 h
Procedure, shortened: (§4)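 Agar dilution on Sensitivity Disk Agar-N. Overnight Mueller Hinton broth cultures were diluted to about 10^6 CFU/mL, and 1 µL spots were placed on agar plates holding 2-fold serial dilutions of antibiotic. Plates were incubated 20 h at 37 °C and then MICs were scored.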

Streptococcus pneumoniae [7] = experiment: Antibacterial activity against penicillin-resistant Streptococcus pneumoniae SR16750 after 20 hrs by agar dilution method; type: functional; conditions: SR16750, 20 h; procedure, shortened: as §4
Haemophilus influenzae [8] = experiment: Antibacterial activity against beta-lactamase non-producing penicillin-resistant Haemophilus influenzae SR11435 after 20 hrs by agar dilution method; type: functional; conditions: SR11435, 20 h; procedure, shortened: as §4
Haemophilus influenzae [9] = experiment: Antibacterial activity against beta-lactamase non-producing penicillin-resistant Haemophilus influenzae SR24106 after 20 hrs by agar dilution method; type: functional; conditions: SR24106, 20 h; procedure, shortened: as §4
Moraxella catarrhalis = experiment: Antibacterial activity against Moraxella catarrhalis SR24290 after 20 hrs by agar dilution method; type: functional; conditions: SR24290, 20 h; procedure, shortened: as §3
Escherichia coli = experiment: Antibacterial activity against Escherichia coli NIHJ JC-2 after 20 hrs by agar dilution method; type: functional; conditions: NIHJ JC-2, 20 h; procedure, shortened: as §3
[10] = Half life in mouse at 20 mg/kg, iv administered as bolus dose by band-culture bioassay; conditions: in vivo
[11] = Total clearance in mouse at 20 mg/kg, iv administered as bolus dose by band-culture bioassay; conditions: in vivo
[12] = AUC (0 to infinity) in mouse at 20 mg/kg, iv administered as bolus dose by band-culture bioassay; conditions: in vivo

| Structure (SMILES) | AUC [1] | half-life [2] | clearance [3] | fraction unbound at 0.5 h [4] | fraction unbound at 0.5 h [5] | MIC (Staphylococcus aureus) | MIC (Streptococcus pneumoniae [6]) | MIC (Streptococcus pneumoniae [7]) | MIC (Haemophilus influenzae [8]) | MIC (Haemophilus influenzae [9]) | MIC (Moraxella catarrhalis) | MIC (Escherichia coli) | half-life [10] | clearance [11] | AUC(0-inf) [12] |
| --- | --- | --- | --- | --- | --- | --- | --- | --- | --- | --- | --- | --- | --- | --- | --- |
| CCO/N=C(\C(=O)N[C@@H]1C(=O)N2C(C(=O)[O-])=C(/C=C/C[n+]3ccc(-c4c[nH]c(/C([O-])=N/C#N)c4C)cc3)CS[C@H]12)c1csc(N)n1.[Na+] | 42200 ng·h/mL | 311 min | 0.4 mL/min/kg | 0.54 | 0.16 | 0.25 µg/mL | 0.125 µg/mL | 0.125 µg/mL | 0.063 µg/mL | 0.125 µg/mL | 4 µg/mL | 0.125 µg/mL | 51.6 min | 15.2 mL/min/kg | 22000 ng·h/mL |
| CCO/N=C(\C(=O)N[C@@H]1C(=O)N2C(C(=O)[O-])=C(/C=C/C[n+]3ccc(-c4c[nH]c(/C([O-])=N/C#N)c4)cc3)CS[C@H]12)c1csc(N)n1.[Na+] | 20200 ng·h/mL | 255 min | 0.84 mL/min/kg | 0.75 | 0.3 | 0.25 µg/mL | 0.125 µg/mL | 0.25 µg/mL | 0.063 µg/mL | 0.125 µg/mL | 8 µg/mL | 0.125 µg/mL | 55.8 min | 18.9 mL/min/kg | 17600 ng·h/mL |
| CCO/N=C(\C(=O)N[C@@H]1C(=O)N2C(C(=O)[O-])=C(C[n+]3ccc(-c4cc(/C([O-])=N/C#N)[nH]n4)cc3)CS[C@H]12)c1csc(N)n1.[Na+] (stereo in doubt) | – | – | – | 0.77 | – | 1 µg/mL | 0.25 µg/mL | 0.5 µg/mL | 0.063 µg/mL | 0.25 µg/mL | 0.5 µg/mL | 0.5 µg/mL | 68.4 min | 30.8 mL/min/kg | 10800 ng·h/mL |
| N#C/N=C(\[O-])c1cc(-c2cc[n+](CC3=C(C(=O)[O-])N4C(=O)[C@@H](NC(=O)/C(=N\OCCF)c5csc(N)n5)[C@H]4SC3)cc2)n[nH]1.[Na+] (stereo in doubt) | – | – | – | 0.76 | – | 1 µg/mL | 0.25 µg/mL | 0.5 µg/mL | 0.063 µg/mL | 0.125 µg/mL | 1 µg/mL | 0.25 µg/mL | 63.6 min | 26.2 mL/min/kg | 12700 ng·h/mL |
| CCCO/N=C(\C(=O)N[C@@H]1C(=O)N2C(C(=O)[O-])=C(C[n+]3ccc(-c4cc(/C([O-])=N/C#N)[nH]n4)cc3)CS[C@H]12)c1csc(N)n1.[Na+] (stereo in doubt) | – | – | – | 0.63 | – | 0.5 µg/mL | 0.25 µg/mL | 0.5 µg/mL | 0.063 µg/mL | 1 µg/mL | 1 µg/mL | 1 µg/mL | 58.8 min | 37.4 mL/min/kg | 8900 ng·h/mL |
| CCO/N=C(\C(=O)N[C@@H]1C(=O)N2C(C(=O)[O-])=C(/C=C/C[n+]3ccc(-c4cc(/C([O-])=N/C#N)n(C)c4)cc3)CS[C@H]12)c1csc(N)n1.[Na+] | 32100 ng·h/mL | 245 min | – | 0.67 | 0.23 | 0.5 µg/mL | 0.25 µg/mL | 0.5 µg/mL | 0.063 µg/mL | 0.125 µg/mL | 8 µg/mL | 0.25 µg/mL | 52.2 min | 12.8 mL/min/kg | 26000 ng·h/mL |
| CO/N=C(\C(=O)N[C@@H]1C(=O)N2C(C(=O)[O-])=C(C[n+]3ccc(-c4cc(/C([O-])=N/C#N)[nH]n4)cc3)CS[C@H]12)c1csc(N)n1.[Na+] (stereo in doubt) | – | – | – | 0.85 | – | 1 µg/mL | 0.25 µg/mL | 0.5 µg/mL | 0.063 µg/mL | 0.25 µg/mL | 2 µg/mL | 0.25 µg/mL | 54.6 min | 18.4 mL/min/kg | 18100 ng·h/mL |
| CCO/N=C(\C(=O)N[C@@H]1C(=O)N2C(C(=O)[O-])=C(C[n+]3ccc(-c4cc(/C([O-])=N/C#N)[nH]n4)cc3)CS[C@H]12)c1nc(N)sc1Cl.[Na+] | – | – | – | 0.43 | – | 1 µg/mL | 0.125 µg/mL | 0.25 µg/mL | 0.25 µg/mL | 2 µg/mL | 0.125 µg/mL | 2 µg/mL | 35.4 min | 8 mL/min/kg | 41500 ng·h/mL |

From ChEMBL document CHEMBL3875165, “Novel broad-spectrum and long-acting parenteral cephalosporins having an acyl cyanamide moiety at the C-3 terminal: Synthesis and structure-activity relationships” (Eur J Med Chem, 2016)
